High-throughput results deposited in PubChem BioAssay by several laboratories.
Rows were chosen to be rich in hits. Some 8.4% of all compounds tested hit in one or more screens of this group.
Cav3 T inh: Cav3.2 calcium influx blockers – cell-based, Fluo-4 calcium fluorescence, FDSS, MLSMR library, primary screen; AID 449739, 2010; 100,000 tested, 4% active; B-score at 10 µM; Cav3.2-expressing cells; hits give low values;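 active = single-dose well whose peak fluorescence ratio is a statistical outlier from its plate by either plate-standardised score or position-corrected B-score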
Target sequence (O95180 whole entry, looked up): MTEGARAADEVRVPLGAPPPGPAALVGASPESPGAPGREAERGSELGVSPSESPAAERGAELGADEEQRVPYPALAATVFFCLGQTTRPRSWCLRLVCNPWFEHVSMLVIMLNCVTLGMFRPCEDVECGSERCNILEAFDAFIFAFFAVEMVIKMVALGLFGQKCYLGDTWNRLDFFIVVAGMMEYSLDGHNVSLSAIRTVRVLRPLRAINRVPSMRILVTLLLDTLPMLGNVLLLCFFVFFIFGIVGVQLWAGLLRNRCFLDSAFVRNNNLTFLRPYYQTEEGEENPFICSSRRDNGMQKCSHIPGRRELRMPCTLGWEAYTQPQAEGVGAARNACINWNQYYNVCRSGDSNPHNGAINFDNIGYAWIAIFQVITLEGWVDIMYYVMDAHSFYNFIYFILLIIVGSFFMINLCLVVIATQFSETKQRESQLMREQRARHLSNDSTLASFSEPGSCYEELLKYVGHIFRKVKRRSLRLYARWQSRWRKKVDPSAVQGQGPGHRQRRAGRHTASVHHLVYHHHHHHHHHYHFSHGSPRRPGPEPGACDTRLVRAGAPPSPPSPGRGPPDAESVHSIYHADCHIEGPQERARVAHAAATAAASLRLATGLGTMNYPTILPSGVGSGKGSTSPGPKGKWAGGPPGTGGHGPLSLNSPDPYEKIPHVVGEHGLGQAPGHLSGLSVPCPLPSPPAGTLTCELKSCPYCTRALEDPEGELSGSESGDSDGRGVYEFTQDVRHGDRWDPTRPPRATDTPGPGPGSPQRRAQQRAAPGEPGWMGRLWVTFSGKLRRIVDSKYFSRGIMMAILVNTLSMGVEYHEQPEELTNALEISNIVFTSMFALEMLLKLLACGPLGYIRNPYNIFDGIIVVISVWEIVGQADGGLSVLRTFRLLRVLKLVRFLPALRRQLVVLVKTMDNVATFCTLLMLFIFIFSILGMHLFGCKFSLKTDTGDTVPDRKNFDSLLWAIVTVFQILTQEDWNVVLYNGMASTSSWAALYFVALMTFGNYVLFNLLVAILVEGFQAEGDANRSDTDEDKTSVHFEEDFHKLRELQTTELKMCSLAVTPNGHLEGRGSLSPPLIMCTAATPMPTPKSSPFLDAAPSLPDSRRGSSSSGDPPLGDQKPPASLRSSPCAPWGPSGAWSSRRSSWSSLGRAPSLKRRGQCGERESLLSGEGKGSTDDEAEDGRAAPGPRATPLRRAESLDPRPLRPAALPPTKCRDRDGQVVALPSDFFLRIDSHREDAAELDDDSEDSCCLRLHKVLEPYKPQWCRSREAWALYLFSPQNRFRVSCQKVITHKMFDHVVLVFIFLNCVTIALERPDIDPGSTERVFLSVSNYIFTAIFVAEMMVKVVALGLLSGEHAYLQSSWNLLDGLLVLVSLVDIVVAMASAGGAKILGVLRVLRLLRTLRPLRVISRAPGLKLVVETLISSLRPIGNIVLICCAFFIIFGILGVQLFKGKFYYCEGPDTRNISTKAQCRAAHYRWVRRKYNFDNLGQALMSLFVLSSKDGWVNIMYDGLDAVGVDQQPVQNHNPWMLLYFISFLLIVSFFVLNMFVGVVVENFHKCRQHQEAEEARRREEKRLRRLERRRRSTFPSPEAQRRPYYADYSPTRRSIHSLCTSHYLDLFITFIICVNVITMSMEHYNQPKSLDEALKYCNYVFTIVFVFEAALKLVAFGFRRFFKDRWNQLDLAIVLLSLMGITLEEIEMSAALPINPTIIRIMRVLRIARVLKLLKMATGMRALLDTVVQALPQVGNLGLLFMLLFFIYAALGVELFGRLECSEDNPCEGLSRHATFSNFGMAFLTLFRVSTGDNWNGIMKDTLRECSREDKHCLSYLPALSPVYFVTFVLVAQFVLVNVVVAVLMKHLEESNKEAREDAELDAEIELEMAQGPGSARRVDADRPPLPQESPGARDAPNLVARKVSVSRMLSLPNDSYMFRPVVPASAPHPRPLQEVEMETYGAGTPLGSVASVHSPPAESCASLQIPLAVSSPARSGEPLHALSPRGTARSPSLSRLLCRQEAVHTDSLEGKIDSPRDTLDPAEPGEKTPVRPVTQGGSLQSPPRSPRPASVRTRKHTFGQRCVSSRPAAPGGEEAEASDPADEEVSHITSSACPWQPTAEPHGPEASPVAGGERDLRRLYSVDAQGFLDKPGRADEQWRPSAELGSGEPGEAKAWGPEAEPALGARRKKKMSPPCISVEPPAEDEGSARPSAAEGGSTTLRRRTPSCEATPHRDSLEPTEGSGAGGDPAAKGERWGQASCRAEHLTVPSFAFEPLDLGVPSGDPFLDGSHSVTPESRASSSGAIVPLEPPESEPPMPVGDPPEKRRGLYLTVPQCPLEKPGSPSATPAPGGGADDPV
PostGolgi yeast: phenotypic screen on post-Golgi transport, primary screen; post-Golgi transport phenotypic cell assay; inhibition, % at 10 µM; 98,000 tested, 0.9% active; AID 739, 2007;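 also: yeast cells grown in 1536-well plates; yeast grown about 18 h at 30C before absorbance read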
PostGolgi ctrl: growth inhibition of yeast control strain, primary screen, counter-screen for post-Golgi transport modulator project | efflux-deficient yeast background strain, growth absorbance A615, 16 h | inhibition, % at 10 µM | 98,000 tested, 5% active
tolC growth inh: growth inhibitors of E. coli tolC mutant, primary screen, strain BW25113 ΔtolC::kan, 384-well; 65,000 tested, 2.2% active; growth inhibition, % at 10 µM (by protocol); OD615; AID 573, 2007;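 active = growth inhibition at or above a cutoff equal to the mean over every tested compound plus 3 SD, cut at about 60% in these data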;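 also: growth measured after 20 h incubation at 37 °C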
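Signal: optical density read at 615 nm; Assay system: E. coli ΔtolC::kan strain BW25113; Times: 20 h incubation with compound, 37 °C; Dosing: 10 µM final, single dose.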
E coli WT exp: growth inhibitors of wild-type E. coli, primary screen, strain BW25113, expanded library, OD600. OD600 absorbance. growth inhibition, % at 100 µM. 98,000 tested, 0.15% active;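 active = growth inhibition above about 50% at one test dose, limit read from the data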;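 also: growth measured after 20 h incubation at 37 °C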
Large screens that a line does not name were inactive. Rule as the data show it, unless noted: active = inhibition above about 30%; inactive = the rest.

O=C(O)C1Nc2ccc(C(F)(F)F)cc2C2OCCC12 (configuration not stated)	none (no result: PostGolgi yeast, PostGolgi ctrl, tolC growth inh, E coli WT exp)
O=C(COc1ccccc1)Nc1sc2c(c1C(=O)NCc1cccnc1)CCCC2	none (no result: tolC growth inh)
Cc1c(NC2=C(Cl)C(=O)N(c3ccccc3)C2=O)c(=O)n(-c2ccccc2)n1C	PostGolgi ctrl 31
O=C(O)CCc1nc(-c2ccccc2)c(-c2ccccc2)o1	none (no result: PostGolgi yeast, PostGolgi ctrl, tolC growth inh, E coli WT exp)
COC(=O)[C@H]1CCCN1C(=O)Nc1cccc(Oc2c(F)c(F)c(F)c(F)c2F)c1	none (no result: Cav3 T inh)
Cc1cccc(C)c1NC(=O)C(c1ccc(Cl)cc1Cl)N1CCCCC1 (configuration not stated)	Cav3 T inh -5 (no result: tolC growth inh)
O=c1cc(-c2ccccc2)[nH]n1-c1nc2ccccc2[nH]1	Cav3 T inh -5.6, E coli WT exp 55 (no result: tolC growth inh)
CCCn1c(NCc2cc(OC)ccc2OC)nc2ccccc21	Cav3 T inh -4.8
O=C(NCc1ccc2c(c1)OCO2)c1ccc2c(c1)C(=O)N(Cc1cccnc1)C2=O	none
Cc1n[nH]c(=S)n1/N=C/c1ccc(OCc2ccc(Cl)cc2)cc1	none (no result: tolC growth inh)
Cc1nn(-c2ccccc2)c(C)c1/C=N\N1CCN(c2ccc(Cl)cc2)CC1	PostGolgi yeast 66, PostGolgi ctrl 47 (no result: tolC growth inh)
Cc1ccc(C)c2c1[nH]c1ccc([N+](=O)[O-])cc12	PostGolgi ctrl 54 (no result: tolC growth inh)
Clc1ccc(OCCn2ccnc2)c2ccccc12	tolC growth inh 100, E coli WT exp 64
CN1CCc2c(C#N)c(N3CCCCC3)nc(NCc3ccccc3)c2C1	PostGolgi ctrl 48
Cc1ccccc1NC(=O)c1nc[nH]c1C(=O)NCc1ccccc1	PostGolgi ctrl 53
COc1ccc(S(=O)(=O)N2CCC(C(=O)N3CCc4ccccc4C3)CC2)cc1Cl	Cav3 T inh -4.6, PostGolgi ctrl 49 (no result: tolC growth inh)
CCOC(=O)c1cccc(NC(=O)CSc2nc3cccnc3n2C)c1	none
CCOC(=O)c1c(-c2ccc(OC)cc2)csc1NC(=O)CNCc1ccco1	PostGolgi ctrl 85 (no result: tolC growth inh)
CCn1c2ccccc2c2nnc(SCC(=O)NCCOC)nc21	none
Cc1nn2c(-c3ccncc3)nnc2c2ccccc12	PostGolgi ctrl 64
C=CCOc1c(Cl)cc(C2NC(=O)NC(C)=C2C(=O)OC)cc1Cl (configuration not stated)	PostGolgi ctrl 51
CCCN1C(=O)/C(=C/c2ccc(N3CCCC3)c(C)c2)NC1=S	Cav3 T inh -7.1 (no result: tolC growth inh)
CCNc1nc(NCC)nc(N/N=C/c2ccc([N+](=O)[O-])o2)n1	none (no result: tolC growth inh)
COc1ccc(N2CCN(c3nc4ccccc4nc3NS(=O)(=O)c3ccccc3)CC2)cc1	Cav3 T inh -4.2 (no result: tolC growth inh)
N#CC1=C(N)N(c2ccccc2Sc2ccccc2)C(=O)C1	PostGolgi ctrl 35
Cc1ccccc1-c1nnc2c3ccccc3c(C)nn12	none (no result: PostGolgi yeast, PostGolgi ctrl, tolC growth inh, E coli WT exp)
CCO[C@H]1OC(C(=O)NCc2ccccc2)=C[C@@H](C(C)(C)C)[C@@H]1CCCO	none (no result: PostGolgi yeast, PostGolgi ctrl, tolC growth inh, E coli WT exp)
COc1ccc(CCCc2nnc(SCC(=O)Nc3nccs3)n2C)cc1C	PostGolgi ctrl 45
CCOC(=O)c1c(C)oc2ccc(OCc3cc(C(=O)OC)oc3C)cc12	none (no result: tolC growth inh)
O=C(NCc1ccc2c(c1)OCO2)c1ccc(CS(=O)(=O)c2cccc(C(F)(F)F)c2)o1	PostGolgi yeast 96 (no result: Cav3 T inh)
O=S(=O)(NC1CC2CCC1C2)c1ccc(Br)s1 (configuration not stated)	Cav3 T inh -4.9, PostGolgi yeast 90, PostGolgi ctrl 91
OCC[C@@H]1C[C@H](O)[C@@H](O)[C@@]2(CCCO2)O1	none (no result: PostGolgi yeast, PostGolgi ctrl, tolC growth inh, E coli WT exp)
O=C1NC(c2ccccc2)=C(c2nc3ccccc3s2)C(c2ccc(F)cc2)N1 (configuration not stated)	PostGolgi ctrl 41 (no result: tolC growth inh)
O=C(Nc1ccc2oc(=O)ccc2c1)c1cccnc1	none
CCOC(=O)c1ccccc1NC(=O)Cn1cnc2c(oc3ccccc32)c1=O	none
CCCn1c(SCC(=O)N2c3ccccc3Sc3ccccc32)nc2c1c(=O)n(C)c(=O)n2C	PostGolgi ctrl 32.1 (no result: Cav3 T inh)
CC(c1nnc(SCC(=O)N2CCc3ccccc32)n1-c1ccc(Cl)cc1)N(C)C (configuration not stated)	none (no result: tolC growth inh)
NC1=NC[C@H](Cc2ccc(O)cc2)N1CCC12CC3CC(CC(C3)C1)C2	none (no result: PostGolgi yeast, PostGolgi ctrl, tolC growth inh, E coli WT exp)
CCOc1ccccc1C(=O)Nc1cccc(-c2nnc(-c3ccccc3)o2)c1	PostGolgi ctrl 31 (no result: tolC growth inh)
Cc1ccc(-c2nc3cccnc3s2)cc1NS(=O)(=O)c1ccc2c(c1)OCCO2	PostGolgi yeast 85.5, PostGolgi ctrl 97.7 (no result: tolC growth inh)
COc1ccccc1C(=O)OCC(=O)Nc1ccc(OC(F)F)cc1	none
c1coc(CNc2ncnc3sc4c(c23)CCCCC4)c1	none
O=C(Nc1nccs1)C(NS(=O)(=O)c1ccc(Br)s1)c1ccccc1 (configuration not stated)	Cav3 T inh -5.8, tolC growth inh 61
CCc1ccc2[nH]c(=O)c(CN(CCN(C)C)C(=O)Nc3ccccc3OC)cc2c1	none
O=C(CCc1nc(-c2cccs2)no1)NCc1ccc(F)cc1Cl	Cav3 T inh -4.5 (no result: tolC growth inh)
CCn1c(CNc2ccc(F)cc2)nnc1SCC(=O)Nc1ccc(OC)cc1	none (no result: PostGolgi yeast, PostGolgi ctrl, tolC growth inh, E coli WT exp)
COc1ccc(CNC(=O)C/C(C)=N/NC(=O)C(c2ccccc2)c2ccccc2)cc1	Cav3 T inh -4.2 (no result: tolC growth inh)
O=C(O)CCC(=O)N1CCC[C@H]1C(=O)O	none (no result: PostGolgi yeast, PostGolgi ctrl, tolC growth inh, E coli WT exp)
CCCCN(C(=O)c1c(C)[nH]c(C(=O)OCC)c1C)c1ccccc1	none
Oc1ccccc1-c1nc(N2CCCC2)c2ccccc2n1	none (no result: tolC growth inh)
N#C/C(=C(/O)C(Cl)c1ccccc1)c1nc2ccccc2s1 (configuration not stated)	Cav3 T inh -5.3 (no result: tolC growth inh)
CCSc1nnc(-c2ccncc2)o1	none (no result: tolC growth inh)
Cc1ccccc1NS(=O)(=O)c1cc(C(=O)NCCC2=CCCCC2)ccc1C	Cav3 T inh -3.4 (no result: tolC growth inh)
Cc1noc(C)c1C(=O)Nc1nc(C23CC4CC(CC(C4)C2)C3)cs1	none
CCOC(=O)c1sc2ccc(S(=O)(=O)N3CCCCC3)cc2c1N	PostGolgi ctrl 42
CC(C)c1ccc(NC(=O)C(c2ccccc2)N(C)C(=O)CCc2c[nH]c3ccccc23)cc1 (configuration not stated)	none (no result: PostGolgi yeast, PostGolgi ctrl, tolC growth inh, E coli WT exp)
Cc1ccc(C)c(NC(=S)NNC(=O)c2csc3c2CCCC3)c1	Cav3 T inh -5.3 (no result: tolC growth inh)
Cn1c(CSc2nnc(SCc3ccccc3)s2)nc2ccccc21	Cav3 T inh -4.35, tolC growth inh 83.8
CCCCC(=O)c1c(O)c2ccccc2oc1=O	tolC growth inh 99
CC(C)(C)NC(=O)C(c1ccco1)N(C(=O)Cn1nnc(-c2ccc(F)cc2)n1)c1cccc(F)c1 (configuration not stated)	PostGolgi ctrl 35.9, tolC growth inh 66.7 (no result: Cav3 T inh)
COC(=O)Nc1ccc(S(=O)(=O)N2CCN(C)CC2)cc1	none
CN(C)CCCN1C(=O)C(=O)/C(=C(/O)c2ccc(S(=O)(=O)N(C)C)cc2)C1c1ccncc1 (configuration not stated)	none (no result: Cav3 T inh, PostGolgi yeast, PostGolgi ctrl, E coli WT exp)
COc1cccc(C2NC(=O)NC(C)=C2C(=O)OCCSC)c1OC (configuration not stated)	none (no result: PostGolgi yeast, PostGolgi ctrl, E coli WT exp)
O=C(NCc1ccc2c(c1)OCO2)c1cccc(Cl)c1	none
COc1ccccc1N1CCN(C(=O)c2cc(-c3cccs3)on2)CC1	PostGolgi ctrl 50
